Test results from ChEMBL document CHEMBL3259728, “Design, synthesis and biological evaluation of some novel substituted quinazolines as antitumor agents” (2014).

What was measured:
Assay type in all cases: functional
[1] = Growth inhibition of human UACC62 cells assessed as cell growth at 10^-8 M after 48 hrs by SRB assay; conditions: UACC-62, 48 h, read-out: Activity
[2] = Growth inhibition of human NCI-ADR-RES cells assessed as cell growth at 10^-4 M after 48 hrs by SRB assay; conditions: read-out: Activity
[3] = Growth inhibition of human SF539 cells assessed as cell growth at 10^-6 M after 48 hrs by SRB assay; conditions: SF-539, 48 h, read-out: Activity
SNB-19 = test: Growth inhibition of human SNB19 cells assessed as cell growth at 10^-8 M after 48 hrs by SRB assay; conditions: SNB-19, 48 h, read-out: Activity
MCF7 = test: Growth inhibition of human MCF7 cells assessed as cell growth at 10^-6 M after 48 hrs by SRB assay; conditions: MCF7, 48 h, read-out: Activity
T47D [4] = test: Growth inhibition of human T47D cells assessed as cell growth at 10^-5 M after 48 hrs by SRB assay; conditions: read-out: Activity
[5] = Growth inhibition of human OVCAR3 cells assessed as cell growth at 10^-5 M after 48 hrs by SRB assay; conditions: OVCAR-3, 48 h, read-out: Activity
SK-OV-3 [6] = test: Growth inhibition of human SKOV3 cells assessed as cell growth at 10^-6 M after 48 hrs by SRB assay; conditions: SK-OV-3, 48 h, read-out: Activity
IGROV-1 [7] = test: Growth inhibition of human IGROV1 cells assessed as cell growth at 10^-4 M after 48 hrs by SRB assay; conditions: IGROV-1, 48 h, read-out: Activity
[8] = Growth inhibition of human HCC2998 cells assessed as cell growth at 10^-5 M after 48 hrs by SRB assay; conditions: HCC 2998, 48 h, read-out: Activity
[9] = Growth inhibition of human OVCAR5 cells assessed as cell growth at 10^-7 M after 48 hrs by SRB assay; conditions: OVCAR-5, 48 h, read-out: Activity
[10] = Growth inhibition of human OVCAR4 cells assessed as cell growth at 10^-4 M after 48 hrs by SRB assay; conditions: OVCAR-4, 48 h, read-out: Activity
PC-3 = test: Growth inhibition of human PC3 cells assessed as cell growth at 10^-4 M after 48 hrs by SRB assay; conditions: PC-3, 48 h, read-out: Activity
RPMI-8226 = test: Growth inhibition of human RPMI8226 cells assessed as cell growth at 10^-4 M after 48 hrs by SRB assay; conditions: RPMI-8226, 48 h, read-out: Activity
SN12C = test: Growth inhibition of human SN12C cells assessed as cell growth at 10^-5 M after 48 hrs by SRB assay; conditions: read-out: Activity
HT-29 = test: Growth inhibition of human HT-29 cells assessed as cell growth at 10^-8 M after 48 hrs by SRB assay; conditions: HT-29, 48 h, read-out: Activity
SK-OV-3 [11] = test: Growth inhibition of human SKOV3 cells assessed as cell growth at 10^-4 M after 48 hrs by SRB assay; conditions: SK-OV-3, 48 h, read-out: Activity
SK-MEL-28 = test: Cytotoxicity against human SK-MEL-28 cells after 48 hrs by SRB assay; conditions: SK-MEL-28, 48 h
Procedure, shortened: (§1)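 NCI 60-cell-line panel of human tumour lines from nine cancer types. Continuous 48 h exposure at five 10-fold dilutions from 10^-4 to 10^-8 M, with 5-FU as positive control. SRB protein stain read spectrophotometrically at time zero, untreated control and each concentration. GI50, TGI and LC50 were derived from the [(Ti−Tz)/(C−Tz)]×100 growth relations, and out-of-range values are given as > or < the tested limits.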

T47D [12] = test: Growth inhibition of human T47D cells assessed as cell growth at 10^-4 M after 48 hrs by SRB assay; conditions: read-out: Activity
A498 [13] = test: Growth inhibition of human A498 cells assessed as cell growth at 10^-5 M after 48 hrs by SRB assay; conditions: A498, 48 h, read-out: Activity
Procedure, shortened: (§2)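 Five-dose NCI panel protocol. Each dose (10^-4 to 10^-8 M, 10-fold steps) was given as 48 h continuous exposure, and protein was measured by SRB staining. Percentage growth at each level is [(Ti−Tz)/(C−Tz)]×100, where Tz is time-zero absorbance and C is untreated control.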

A498 [14] = test: Growth inhibition of human A498 cells assessed as cell growth at 10^-8 M after 48 hrs by SRB assay; conditions: A498, 48 h, read-out: Activity; procedure, shortened: as §2
DU-145 = test: Growth inhibition of human DU145 cells assessed as cell growth at 10^-5 M after 48 hrs by SRB assay; conditions: DU-145, 48 h, read-out: Activity; procedure, shortened: as §2
[15] = Growth inhibition of human UACC62 cells assessed as cell growth at 10^-7 M after 48 hrs by SRB assay; conditions: UACC-62, 48 h, read-out: Activity
A498 [16] = test: Growth inhibition of human A498 cells assessed as cell growth at 10^-6 M after 48 hrs by SRB assay; conditions: A498, 48 h, read-out: Activity; procedure, shortened: as §2
[17] = Growth inhibition of human Hs578T cells assessed as cell growth at 10^-7 M after 48 hrs by SRB assay; conditions: Hs-578T, read-out: Activity
[18] = Growth inhibition of human BT549 cells assessed as cell growth at 10^-7 M after 48 hrs by SRB assay; conditions: BT-549, 48 h, read-out: Activity; procedure, shortened: as §2
[19] = Growth inhibition of human BT549 cells assessed as cell growth at 10^-5 M after 48 hrs by SRB assay; conditions: BT-549, 48 h, read-out: Activity; procedure, shortened: as §2
RXF 393 = test: Cytotoxicity against human RXF393 cells after 48 hrs by SRB assay; conditions: RXF 393, 48 h; procedure, shortened: as §1
IGROV-1 [20] = test: Growth inhibition of human IGROV1 cells assessed as cell growth at 10^-6 M after 48 hrs by SRB assay; conditions: IGROV-1, 48 h, read-out: Activity
SR = test: Growth inhibition of human SR cells assessed as cell growth at 10^-4 M after 48 hrs by SRB assay; conditions: read-out: Activity
NCI-H23 = test: Growth inhibition of human NCI-H23 cells assessed as cell growth at 10^-6 M after 48 hrs by SRB assay; conditions: NCI-H23, 48 h, read-out: Activity
MDA-MB-435 = test: Growth inhibition of human MDA-MB-435 cells assessed as cell growth at 10^-7 M after 48 hrs by SRB assay; conditions: MDA-MB-435, 48 h, read-out: Activity
[21] = Growth inhibition of human OVCAR8 cells assessed as cell growth at 10^-6 M after 48 hrs by SRB assay; conditions: OVCAR-8, 48 h, read-out: Activity
[22] = Growth inhibition of human NCI-ADR-RES cells assessed as cell growth at 10^-8 M after 48 hrs by SRB assay; conditions: read-out: Activity
[23] = read-out: LC50 (the source's name)
[24] = read-out: pLC50 (the source's name) (converted)

Cc1ccc(-c2nc3ccc(Cl)cc3c(=O)n2/N=C/c2ccccc2)cc1
growth at 0.01 µM [1]: 93% | growth at 100 µM [2]: 36% | growth at 1 µM [3]: 94% | growth at 0.01 µM (SNB-19): 96% | growth at 1 µM (MCF7): 86% | growth at 10 µM (T47D [4]): 14% | growth at 10 µM [5]: 34% | growth at 1 µM (SK-OV-3 [6]): 93% | growth at 100 µM (IGROV-1 [7]): 25% | growth at 10 µM [8]: 96% | growth at 0.1 µM [9]: 88% | growth at 100 µM [10]: 26% | growth at 100 µM (PC-3): 49% | growth at 100 µM (RPMI-8226): 60% | growth at 10 µM (SN12C): 51% | growth at 0.01 µM (HT-29): 100% | growth at 100 µM (SK-OV-3 [11]): -37% | GI50 (SK-MEL-28; read-out: GI50): 20.6 µM | CC50 (SK-MEL-28; [23]): > 100 µM | TGI (SK-MEL-28; read-out: TGI): > 100 µM | GI50 (SK-MEL-28; read-out: pGI50 (converted)): 20.4 µM | CC50 (SK-MEL-28; [24]): > 100 µM | TGI (SK-MEL-28; read-out: pTGI): > 100 µM | growth at 100 µM (T47D [12]): 14% | growth at 10 µM (A498 [13]): 40% | growth at 0.01 µM (A498 [14]): 88% | growth at 10 µM (DU-145): 55% | growth at 0.1 µM [15]: 88% | growth at 1 µM (A498 [16]): 85% | growth at 0.1 µM [17]: 90% | growth at 0.1 µM [18]: 94% | growth at 10 µM [19]: 90% | GI50 (RXF 393; read-out: GI50): 6.46 µM | CC50 (RXF 393; [23]): > 100 µM | TGI (RXF 393; read-out: TGI): > 100 µM | GI50 (RXF 393; read-out: pGI50 (converted)): 6.46 µM | CC50 (RXF 393; [24]): > 100 µM | TGI (RXF 393; read-out: pTGI): > 100 µM | growth at 1 µM (IGROV-1 [20]): 71% | growth at 100 µM (SR): 62% | growth at 1 µM (NCI-H23): 87% | growth at 0.1 µM (MDA-MB-435): 86% | growth at 1 µM [21]: 89% | growth at 0.01 µM [22]: 98%
